11 compounds from ChEMBL document CHEMBL1145104, “Discovery of a long-chain carbamoyl aminocarnitine derivative, a reversible carnitine palmitoyltransferase inhibitor with antiketotic and antidiabetic activity” (J Med Chem, 2003) can be followed below.

Some results are limits rather than exact numbers.

The species named for experiment [1] is Rattus norvegicus. Description: Percent decrease of oleoylcarnitine levels in isolated rat hepatocytes at 3 mM compound concentration; No variation.
Experiment [2] deals with Mus musculus. Put plainly: Percent decrease in the serum glucose level of mice treated with 50 mg/kg of compound orally for 45 days. Format: functional. The following applies: route oral. In outline: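 Oral dosing of male C57BL/KsJ-db/db mice (8 weeks old, n=8) at 50 mg/kg or an equimolar dose, twice daily for 45 days; vehicle was 0.5% carboxymethylcellulose. Serum was collected 9 h after the last dose, after a 9 h fast. Glucose was measured with an autoanalyzer kit; percent reduction was calculated against untreated db/db controls; Student's t test.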

Experiment [3] concerns Mus musculus. Put plainly: Level of fructosamine in […] mice serum after treating with 50 mg/kg of compound orally for 45 days (originally-4.80+/-0.17 mmol/L). The experiment is classed as functional. The following applies: route oral.
For experiment [4], the species on record is Rattus norvegicus. Description: Effective dose of compound that reduces serum beta-hydroxybutyrate levels in rats.
For experiment [5], the system named is Mus musculus. Put plainly: Percent decrease in the liver glycogen level of mice treated with 50 mg/kg of compound orally for 45 days. Format: functional. The following applies: route oral. Put shortly:
(§1)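 Male C57BL/KsJ-db/db mice, 8 weeks old, n=8 per group. Dosed orally at 50 mg/kg or an equimolar dose, twice daily for 45 days; controls got 0.5% carboxymethylcellulose vehicle at 10 mL/kg. Sampled 9 h after the last dose, after a 9 h fast. Percent change was calculated against untreated db/db controls.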

The target of experiment [6] is T1, Carnitine O-palmitoyltransferase 1, liver isoform (Rattus norvegicus, UniProt P32198).
T1 sequence (P32198 whole entry): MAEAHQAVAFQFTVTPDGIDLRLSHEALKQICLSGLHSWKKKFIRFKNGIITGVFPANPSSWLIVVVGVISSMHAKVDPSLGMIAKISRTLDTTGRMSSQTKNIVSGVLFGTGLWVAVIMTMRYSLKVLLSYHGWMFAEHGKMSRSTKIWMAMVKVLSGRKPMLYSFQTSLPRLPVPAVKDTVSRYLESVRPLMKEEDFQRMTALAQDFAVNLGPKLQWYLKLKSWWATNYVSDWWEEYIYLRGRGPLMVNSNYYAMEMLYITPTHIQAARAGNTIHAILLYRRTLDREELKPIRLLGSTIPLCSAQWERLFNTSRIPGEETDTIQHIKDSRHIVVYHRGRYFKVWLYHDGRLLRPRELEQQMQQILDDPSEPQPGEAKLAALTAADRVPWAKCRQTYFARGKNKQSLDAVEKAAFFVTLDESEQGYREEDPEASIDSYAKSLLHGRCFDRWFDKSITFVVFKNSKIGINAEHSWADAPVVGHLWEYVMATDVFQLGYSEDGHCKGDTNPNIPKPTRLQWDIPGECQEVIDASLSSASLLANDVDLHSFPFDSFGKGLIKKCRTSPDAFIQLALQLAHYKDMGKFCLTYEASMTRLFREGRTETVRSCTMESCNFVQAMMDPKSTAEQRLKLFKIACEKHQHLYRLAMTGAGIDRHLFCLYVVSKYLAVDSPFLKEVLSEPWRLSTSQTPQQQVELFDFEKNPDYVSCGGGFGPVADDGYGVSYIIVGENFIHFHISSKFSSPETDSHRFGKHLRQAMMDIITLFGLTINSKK
Description: Inhibition of [14C]palmitoyl-CoA and carnitine binding to carnitine palmitoyltransferase I from rat liver mitochondria. In outline: (§2)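 Intact mitochondria freshly isolated from the livers of fed male Sprague-Dawley rats, suspended in buffer with 225 mM sucrose. Assay medium at pH 7.5 with [14C]palmitoyl-CoA and L-carnitine, and inhibitor at 0–3 mM. Run 1 min at 37 °C; radiolabelled palmitoylcarnitine formation was measured. IC50 was taken from the inhibition curve; mean of two determinations in triplicate.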

Experiment [7] concerns Mus musculus. Description: Percent increase in the liver triglycerides content of mice treated with 50 mg/kg of compound orally for 45 days. The following applies: route oral.
The target in experiment [8] is T2, Carnitine O-palmitoyltransferase 1, muscle isoform (Rattus norvegicus, UniProt Q63704).
T2 sequence (Q63704 whole entry): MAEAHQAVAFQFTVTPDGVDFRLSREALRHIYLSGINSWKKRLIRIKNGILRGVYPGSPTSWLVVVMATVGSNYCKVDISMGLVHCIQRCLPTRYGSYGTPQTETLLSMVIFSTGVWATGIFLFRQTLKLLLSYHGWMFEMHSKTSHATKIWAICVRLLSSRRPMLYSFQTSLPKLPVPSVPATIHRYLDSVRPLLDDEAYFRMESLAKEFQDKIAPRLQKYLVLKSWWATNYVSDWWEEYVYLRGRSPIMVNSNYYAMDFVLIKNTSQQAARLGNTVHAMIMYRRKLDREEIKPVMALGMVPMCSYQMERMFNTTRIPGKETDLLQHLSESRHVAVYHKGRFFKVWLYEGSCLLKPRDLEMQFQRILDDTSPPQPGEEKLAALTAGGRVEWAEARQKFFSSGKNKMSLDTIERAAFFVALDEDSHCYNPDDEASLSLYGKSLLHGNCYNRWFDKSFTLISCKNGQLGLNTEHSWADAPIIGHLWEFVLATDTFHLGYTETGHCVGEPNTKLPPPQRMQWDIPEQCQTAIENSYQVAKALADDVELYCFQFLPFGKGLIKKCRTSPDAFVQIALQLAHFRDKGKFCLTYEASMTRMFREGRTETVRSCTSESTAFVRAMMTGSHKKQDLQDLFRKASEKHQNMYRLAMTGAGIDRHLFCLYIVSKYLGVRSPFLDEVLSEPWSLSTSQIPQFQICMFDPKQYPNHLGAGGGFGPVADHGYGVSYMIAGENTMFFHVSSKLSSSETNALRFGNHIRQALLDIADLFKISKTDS
Description: In vitro inhibition of [14C]palmitoyl-CoA and carnitine binding to carnitine palmitoyltransferase I of rat heart mitochondria. Put shortly: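 Intact mitochondria freshly isolated from the hearts of fed male Sprague-Dawley rats, suspended in buffer with 75 mM sucrose. Assay medium at pH 7.5 with [14C]palmitoyl-CoA and L-carnitine, and inhibitor at 0–3 mM. Run 1 min at 37 °C; [14C]palmitoyl incorporated into carnitine was measured. IC50 was taken from the inhibition curve; mean of two determinations in triplicate.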

The target in experiment [9] is T1, Carnitine O-palmitoyltransferase 1, liver isoform. Description: Inhibition of rat liver carnitine palmitoyltransferase I. To be noted: read-out: Ki app. Put shortly: as §2
In experiment [10] the test system is Mus musculus. Put plainly: Percent increase of free fatty acids level in serum of mice treated with 50 mg/kg of compound orally for 45 days. The following applies: route oral.
Experiment [11] has as its system Mus musculus. Put plainly: Percent decrease in the serum fructosamine level of mice treated with 50 mg/kg of compound orally for 45 days. Format: functional. To be noted: route oral. In outline: as §1
For experiment [12], the system named is Mus musculus. Description: Level of glucose in […] mice serum after treating with 50 mg/kg of compound orally for 45 days (originally-673.9+/-44.09 mg/dL). To be noted: route oral. Format: functional.

Turning to `CCCCCCCCCCCCCCNC(=O)N[C@@H](CC(=O)[O-])C[N+](C)(C)C`, the Decrease result in experiment [1] is “No variation”; in experiment [2], -25%; in experiment [5], -25%; in [11], -30%. The Level in serum in experiment [3] is 3.37 mM l-1; in [12], 202.6 mg/dL. In experiment [4], this compound returned an ED50 of 14.5 mg/kg. Further, the IC50 in experiment [6] is 1.1 µM; in [8] it was 43.4 µM. In addition, the Increase in experiment [7] worked out at 38%; in experiment [10], 20%. The Ki in experiment [9] stood at 0.36 µM.
For `CCCCCCCCCNC(=O)N[C@@H](CC(=O)[O-])C[N+](C)(C)C`, the IC50 in [6] was found to be 31.3 µM; in experiment [8], 46.2 µM.
Turning to `CCCCCCCCCCCCNC(=O)N[C@@H](CC(=O)[O-])C[N+](C)(C)C`, the IC50 was 1.8 µM in experiment [6] and > 120 µM in [8].
On the same counts, the results for `CCCCCCCCCCCCS(=O)(=O)N[C@@H](CC(=O)[O-])C[N+](C)(C)C` are 0.7 µM and 3.4 µM.
In the same order, the values of `CCCCCCCCOC(=O)N[C@H](CC(=O)[O-])C[N+](C)(C)C` are > 300 µM and > 300 µM.
On the same counts, the results for `CCCCCCCNC(=O)N[C@@H](CC(=O)[O-])C[N+](C)(C)C` are 43.6 µM and > 300 µM.
In the case of `CCCCCCCCCNC(=O)N[C@H](CC(=O)[O-])C[N+](C)(C)C`, the IC50 in [6] and in [8] was > 300 µM each time.
As for `CCCCCCCCOC(=O)N[C@@H](CC(=O)[O-])C[N+](C)(C)C`, the half-inhibitory concentration (IC50) was 9.5 µM in experiment [6] and 80.1 µM in experiment [8].
On the same counts, the results for `CCCCCCCCCCCCS(=O)(=O)N[C@H](CC(=O)[O-])C[N+](C)(C)C` are 6 µM and > 10 µM.
Consider `CCCCCCCCCCCNC(=O)N[C@@H](CC(=O)[O-])C[N+](C)(C)C`, for which the IC50 in [8] was determined as 118 µM.
`CCCCCCCCCCCCCCNC(=O)N[C@H](CC(=O)[O-])C[N+](C)(C)C` [TEGLICAR]: the IC50 in experiment [6] came to 58.8 µM; in experiment [8], 167 µM.

By ED50 is commonly meant the midpoint of the dose-response relation. Read a low ED50 as an effect at a small dose. One may read the IC50 as the concentration that gives 50% inhibition.
